Reference: ChEMBL document CHEMBL4406900, “Synthesis and antidepressant-like activity of novel alkoxy-piperidine derivatives targeting SSRI/5-HT1A/5-HT7” (Bioorg Med Chem Lett, 2019)

Experiments:
[1] = target: T1, 5-hydroxytryptamine receptor 1A (Homo sapiens) (UniProt P08908); assay: Displacement of [3H]-8-OH-DPAT from 5HT1A receptor (unknown origin) expressed in HEK293 cells membranes at 1 uM incubated for 60 mins by scintillation counting method relative to control; format: cell membranes
T1 sequence (whole entry): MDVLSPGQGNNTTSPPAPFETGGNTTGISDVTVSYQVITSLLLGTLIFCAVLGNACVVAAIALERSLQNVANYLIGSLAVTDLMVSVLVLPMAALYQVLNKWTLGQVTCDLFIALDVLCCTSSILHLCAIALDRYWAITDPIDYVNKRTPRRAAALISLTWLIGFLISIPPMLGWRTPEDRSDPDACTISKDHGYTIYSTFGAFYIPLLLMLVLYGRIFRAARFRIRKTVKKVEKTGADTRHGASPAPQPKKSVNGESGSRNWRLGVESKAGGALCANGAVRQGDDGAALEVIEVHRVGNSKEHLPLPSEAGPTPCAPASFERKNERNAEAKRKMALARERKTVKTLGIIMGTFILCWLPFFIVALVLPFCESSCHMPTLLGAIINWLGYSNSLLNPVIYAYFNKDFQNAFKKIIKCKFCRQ

[2] = target: T2, 5-hydroxytryptamine receptor 7 (Homo sapiens, UniProt P34969); assay: Displacement of [3H]-LSD from 5HT7 receptor (unknown origin) expressed in CHO cell membranes at 1 uM incubated for 120 mins by scintillation counting method relative to control
T2 sequence (P34969 whole entry): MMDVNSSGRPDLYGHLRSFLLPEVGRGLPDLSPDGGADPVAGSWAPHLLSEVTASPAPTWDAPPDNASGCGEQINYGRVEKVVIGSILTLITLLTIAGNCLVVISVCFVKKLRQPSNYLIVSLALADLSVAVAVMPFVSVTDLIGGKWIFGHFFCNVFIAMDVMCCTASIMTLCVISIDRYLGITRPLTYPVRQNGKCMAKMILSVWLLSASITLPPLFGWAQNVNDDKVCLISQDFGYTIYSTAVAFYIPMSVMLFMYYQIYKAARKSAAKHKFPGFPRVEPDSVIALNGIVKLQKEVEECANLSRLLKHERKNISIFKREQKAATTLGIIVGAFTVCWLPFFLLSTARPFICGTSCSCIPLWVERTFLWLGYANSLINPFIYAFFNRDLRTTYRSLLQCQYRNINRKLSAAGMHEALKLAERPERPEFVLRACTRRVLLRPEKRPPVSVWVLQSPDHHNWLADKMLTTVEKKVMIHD
Outline: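 Single-concentration radioligand displacement on receptor-expressing cell membrane homogenates: [3H]-8-OH-DPAT with HEK-293 membranes for 5-HT1A, [3H]-LSD with CHO membranes for 5-HT7. Values are given as inhibition ratio (%).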

[3] = target: Sodium-dependent serotonin transporter (Rattus norvegicus) (UniProt P31652); assay: Inhibition of rat synaptosomes 5HT transporter assessed as reduction in [3H]serotonin reuptake at 1 uM incubated for 15 mins by scintillation counting method relative to control; format: subcellular
Sequence of Sodium-dependent serotonin transporter (Rattus norvegicus) (P31652 whole entry): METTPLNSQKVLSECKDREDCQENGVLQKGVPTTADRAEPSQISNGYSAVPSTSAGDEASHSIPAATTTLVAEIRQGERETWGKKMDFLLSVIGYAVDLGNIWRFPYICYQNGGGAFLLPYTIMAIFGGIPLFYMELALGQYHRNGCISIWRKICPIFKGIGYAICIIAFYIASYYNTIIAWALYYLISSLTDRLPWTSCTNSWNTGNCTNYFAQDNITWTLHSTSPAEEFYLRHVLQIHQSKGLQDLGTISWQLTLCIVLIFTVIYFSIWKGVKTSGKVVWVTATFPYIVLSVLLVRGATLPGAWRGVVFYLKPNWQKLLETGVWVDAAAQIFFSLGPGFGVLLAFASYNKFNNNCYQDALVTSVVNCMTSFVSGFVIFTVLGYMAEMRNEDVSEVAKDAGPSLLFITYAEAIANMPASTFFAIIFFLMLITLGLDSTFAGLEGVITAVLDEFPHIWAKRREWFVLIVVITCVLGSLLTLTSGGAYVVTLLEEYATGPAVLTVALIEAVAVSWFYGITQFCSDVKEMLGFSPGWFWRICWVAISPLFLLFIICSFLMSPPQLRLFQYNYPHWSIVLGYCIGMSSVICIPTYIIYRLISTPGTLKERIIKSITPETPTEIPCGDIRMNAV
Outline: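 Rat brain synaptosomes; inhibition of [3H]-5-HT incorporation through the serotonin uptake transporter at a single concentration, expressed as inhibition ratio (%).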

[4] = target: T3, 5-hydroxytryptamine receptor 1A (Homo sapiens, UniProt P08908); assay: Displacement of [3H]-8-OH-DPAT from 5HT1A receptor (unknown origin) expressed in HEK293 cells membranes incubated for 60 mins by scintillation counting method; format: cell membranes
T3 sequence (P08908 whole entry): T1 sequence (whole entry)

[5] = target: T2, 5-hydroxytryptamine receptor 7; assay: Displacement of [3H]-LSD from 5HT7 receptor (unknown origin) expressed in CHO cell membranes incubated for 120 mins by scintillation counting method
Outline: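 For 5-HT7, [3H]-LSD displacement binding was run on CHO cell membrane homogenates. Ki came from 8 concentrations, each tested in duplicate.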

[6] = target: Sodium-dependent serotonin transporter (Rattus norvegicus, UniProt P31652); assay: Inhibition of rat synaptosomes 5HT transporter assessed as reduction in [3H]serotonin reuptake incubated for 15 mins by scintillation counting method; format: subcellular
Sequence of Sodium-dependent serotonin transporter (P31652 whole entry): as above
Outline: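 Serotonin uptake transporter assay: inhibition of [3H]-5-HT incorporation into rat brain synaptosomes. IC50 was derived from 8 concentrations, each in duplicate.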

[7] = Half life in rat liver microsomes at 1 uM in presence of NADPH generating system measured for 10 to 90 mins by LC-MS/MS analysis; format: ADME, Microsome
Outline: (§1)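 Metabolic stability in rat or human liver microsomes, reported as t1/2 (min) and intrinsic clearance CL (µL/min/mg).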

[8] = Clearance in rat liver microsomes at 1 uM in presence of NADPH generating system measured for 10 to 90 mins by LC-MS/MS analysis; format: ADME, Microsome; details: read-out: CLH; outline: as §1
[9] = Half life in human liver microsomes at 1 uM in presence of NADPH generating system measured for 10 to 90 mins by LC-MS/MS analysis; format: ADME, Microsome; outline: as §1
[10] = Clearance in human liver microsomes at 1 uM in presence of NADPH generating system measured for 10 to 90 mins by LC-MS/MS analysis; format: ADME, Microsome; details: read-out: CLH; outline: as §1
[11] = system: Mus musculus; assay: Antidepressant activity in mouse assessed as decrease in immobility time at 10 mg/kg, po administrated for daily for 7 days measured 1 hr post last dose by forced swim test relative to control; format: functional; parameters: scale not given: the % may be the effect or the level left
Outline: (§2)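 Male mice, repeated oral dosing at 10, 20 or 40 mg/kg/day for 7 days. Immobility time was scored in the forced swim test. n = 10 per group, mean ± SEM, compared with a vehicle group (*P < 0.05, **P < 0.01).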

[12] = system: Mus musculus; assay: Antidepressant activity in mouse assessed as decrease in immobility time at 20 mg/kg, po administrated for daily for 7 days measured 1 hr post last dose by forced swim test relative to control; format: functional; parameters: scale not given: the % may be the effect or the level left; outline: as §2
[13] = system: Mus musculus; assay: Antidepressant activity in mouse assessed as decrease in immobility time at 40 mg/kg, po administrated for daily for 7 days measured 1 hr post last dose by forced swim test relative to control; format: functional; parameters: scale not given: the % may be the effect or the level left; outline: as §2
[14] = system: Mus musculus; assay: Antidepressant activity in mouse assessed as decrease in immobility time at 10 mg/kg, po administrated for daily for 7 days measured 1 hr post last dose by tail suspension test relative to control; format: functional; parameters: scale not given: the % may be the effect or the level left
Outline: (§3)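 Tail suspension test in male mice after 7 days of repeated PO dosing at 10, 20 or 40 mg/kg/day. Immobility time was recorded with n = 10 per group, given as mean ± SEM and tested against vehicle (*P < 0.05, **P < 0.01).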

[15] = system: Mus musculus; assay: Antidepressant activity in mouse assessed as decrease in immobility time at 20 mg/kg, po administrated for daily for 7 days measured 1 hr post last dose by tail suspension test relative to control; format: functional; parameters: scale not given: the % may be the effect or the level left; outline: as §3
[16] = system: Mus musculus; assay: Antidepressant activity in mouse assessed as decrease in immobility time at […], po administrated for daily for 7 days measured 1 hr post last dose by tail suspension test relative to control; format: functional; parameters: scale not given: the % may be the effect or the level left

| Structure (SMILES) | inhibition [1] [%] | inhibition [2] [%] | inhibition [3] [%] | further results |
| --- | --- | --- | --- | --- |
| Fc1ccc(OCCN2CCC(Cc3c[nH]c4ccc(F)cc34)CC2)c(-c2ccccc2)c1 | 72.3 | 97.2 | 101 |  |
| Fc1ccc(-c2cc(F)ccc2OCCN2CCC(c3c[nH]c4ccc(F)cc34)CC2)cc1 | 97.4 | 86.5 | 90.6 |  |
| Fc1ccc(OCCN2CCC(CCc3c[nH]c4ccc(F)cc34)CC2)c(-c2ccccc2)c1 | 54.3 | 94.3 | 99.8 |  |
| COc1ccc(-c2cc(F)ccc2OCCN2CCC(c3c[nH]c4ccc(F)cc34)CC2)cc1 | 98.7 | 95.9 | 12.3 |  |
| Fc1ccc(OCCN2CCC(c3c[nH]c4ccc(F)cc34)CC2)c(-c2ccccc2F)c1 | 97.8 | 88.7 | 97.1 |  |
| Fc1ccc(OCCN2CCC(c3c[nH]c4ccc(F)cc34)CC2)c(-c2ccccc2)c1 | 94.2 | 90.4 | 96.3 | Ki [4]: 12 nM; Ki [5]: 25 nM; IC50 [6]: 177 nM; half-life at 1 µM [7]: 34.5 min; microsomal CLint at 1 µM [8]: 40.2 µL/min/mg; half-life at 1 µM [9]: 61.5 min; microsomal CLint at 1 µM [10]: 22.5 µL/min/mg; Activity [11]: 17%; Activity [12]: 8%; Activity [13]: 22%; Activity [14]: 10%; Activity [15]: 22%; Activity [16]: 24% |
| Fc1ccc(OCCCN2CCC(c3c[nH]c4ccc(F)cc34)CC2)c(-c2ccccc2)c1 | 97.7 | 76.1 | 87 |  |
| Fc1ccc2[nH]cc(C3CCN(CCOc4ccc(F)c(-c5ccccc5)c4)CC3)c2c1 | 96.9 | 54.2 | 66.6 |  |
| Fc1ccc(OCCCN2CCC(Cc3c[nH]c4ccc(F)cc34)CC2)c(-c2ccccc2)c1 | 81.9 | 86.4 | 102 |  |
| Cc1ccc(Sc2ccccc2N2CCNCC2)c(C)c1 [VORTIOXETINE] |  | 92.5 | 101 | microsomal CLint at 1 µM [10]: 6.5 µL/min/mg; Activity [13]: 52%; Activity [16]: 48% |
| N#Cc1ccc(-c2cc(F)ccc2OCCN2CCC(c3c[nH]c4ccc(F)cc34)CC2)cc1 | 97.5 | 95.8 | 63 |  |
| Cc1ccc(-c2cc(F)ccc2OCCN2CCC(c3c[nH]c4ccc(F)cc34)CC2)cc1 | 94.5 | 86.2 | 38.9 |  |
| Fc1cccc(-c2cc(F)ccc2OCCN2CCC(c3c[nH]c4ccc(F)cc34)CC2)c1 | 95.9 | 91 | 94.3 | Ki [4]: 17 nM; Ki [5]: 35 nM; IC50 [6]: 85 nM; half-life at 1 µM [7]: 22.9 min; microsomal CLint at 1 µM [8]: 60.4 µL/min/mg; half-life at 1 µM [9]: 61.4 min; microsomal CLint at 1 µM [10]: 22.6 µL/min/mg; Activity [11]: 20%; Activity [12]: 6%; Activity [13]: 27%; Activity [14]: 8%; Activity [15]: 2%; Activity [16]: 17% |
| COc1ccc2c(c1)[C@]13CCCC[C@@H]1[C@H](C2)N(C)CC3 [DEXTROMETHORPHAN] |  |  |  | microsomal CLint at 1 µM [10]: 31 µL/min/mg |
| Fc1ccc(OCCN2CCC(c3c[nH]c4ccc(F)cc34)CC2)c(-c2ccc(Cl)cc2)c1 | 95 | 80.3 | 27.3 |  |
